This excerpt belongs to a sample that is enriched for hits.
ERAP1 inh = blocks human ERAP1 aminopeptidase activity | Q9NZ08 | 340,000 compounds, 0.15% hits | inhibition, % at 10.7 µM | AID 652197 | recombinant ERAP1, Leu-AMC fluorescence, 60 min;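 active = mean replicate inhibition of at least 30%, or all replicates individually reaching that 30% level; inactive = mean below 30% and not every replicate reaching it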
S100A4 MyoIIA = S100A4-myosin IIA interaction inhibition; inhibition, % at 10.7 µM; AID 652163; 360,000 compounds, 0.14% hits; S100A4/TAMRA-MyoIIA peptide fluorescence polarization; P26447;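 active = mean inhibition of at least 70% across replicates, with every replicate also reaching that level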
Target sequence (P26447 whole entry, looked up): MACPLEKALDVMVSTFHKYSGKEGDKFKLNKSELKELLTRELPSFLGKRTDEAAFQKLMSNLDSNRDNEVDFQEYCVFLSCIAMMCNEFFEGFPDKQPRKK
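Material: human S100A4 monomer with TAMRA-labelled myosin IIA peptide; buffer or medium: HEPES pH 7.2 with CaCl2, KCl, NaCl, DTT, Triton; compound dosing: one concentration per compound; schedule: 5 min incubation before reading; benchmarks: neutral control DMSO, positive control TFP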
PDI turbidity = blocks human protein disulfide isomerase activity; AID 588391; PDI insulin aggregation turbidity, A650, 90 min; inhibition, % at 10 µM; 350,000 compounds, 0.052% hits;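 active = mean inhibition across replicates of 30% or more, whatever share of single replicates reach that level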
FGF22 binding-1 = FGF22 (human) thermal shift binding; Q9HCT0; recombinant FGF22 thermal shift, SYPRO orange fluorescence; percent of sucrose octasulfate shift, DMSO zero; activity (Tm shift, normalised), % at 9.99 µM; 340,000 compounds, 1.5% hits;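 active = mean Tm shift, scaled 0 neutral to 100 positive control, at about 1.3% or above, every replicate too, limit read from the data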
Target sequence (Q9HCT0 whole entry, looked up): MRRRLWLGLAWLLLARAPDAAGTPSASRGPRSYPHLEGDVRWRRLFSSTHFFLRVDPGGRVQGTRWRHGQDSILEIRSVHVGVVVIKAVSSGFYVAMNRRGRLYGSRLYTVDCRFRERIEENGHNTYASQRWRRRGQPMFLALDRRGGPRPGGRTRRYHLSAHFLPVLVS
ERp5 block = blocks human ERp5 reductase activity on insulin; inhibition, % at 9.99 µM; AID 651711; ERp5 insulin aggregation, absorbance 650 nm, 90 min; 350,000 compounds, 0.05% hits; Q15084;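 active = mean replicate inhibition above about 25%, with every replicate also reaching it, limit read from the data, passing the limit was not always enough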
Target sequence (Q15084 whole entry, looked up): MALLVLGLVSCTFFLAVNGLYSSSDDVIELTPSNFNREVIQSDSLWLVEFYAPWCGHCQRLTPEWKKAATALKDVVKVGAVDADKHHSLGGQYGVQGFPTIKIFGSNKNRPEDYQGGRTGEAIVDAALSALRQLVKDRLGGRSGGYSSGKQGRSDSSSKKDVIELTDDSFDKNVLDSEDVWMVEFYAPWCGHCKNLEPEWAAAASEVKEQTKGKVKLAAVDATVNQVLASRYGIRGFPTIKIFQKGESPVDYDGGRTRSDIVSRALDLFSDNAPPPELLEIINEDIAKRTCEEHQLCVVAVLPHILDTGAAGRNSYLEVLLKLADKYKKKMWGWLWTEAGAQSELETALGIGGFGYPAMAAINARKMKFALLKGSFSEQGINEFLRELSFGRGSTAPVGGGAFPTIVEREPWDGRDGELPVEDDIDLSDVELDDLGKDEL
FGF22 binding-2 = binders of human FGF22 by thermal shift. 1,000 compounds, 2% hits. recombinant FGF22 thermal shift, SYPRO orange fluorescence. AID 720646. shares compounds with FGF22 binding-1. thermal shift activity, °C (ΔTm) at 38 µM;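 active = fitted rise in melting shift crosses a set limit at or below the top valid dose tested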
FGF22 TSA = binders of human FGF22 by thermal shift | shares compounds with FGF22 binding-1 | Thermal shift assay, SYPRO orange, melting temperature shift | Tm shift (activity), % at 38 µM | 50 tested, under 10 active | AID 743017;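 active = compounds whose fitted dose curve of melting temperature shift rises past a set threshold within the tested doses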
TSA no protein = shows thermal shift signal without protein, FGF22 counter-screen; shares compounds with FGF22 binding-1; AID 743019; compound-only SYPRO orange thermal shift counter-screen, no protein; 1,000 compounds, 2% hits; AC50, µM (highest dose often 38 µM);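 active = rising signal whose fitted curve reaches the 0.54 level within the top valid dose, showing a melting point, actives reach about 13 µM in these data; inactive = the rest, including activity in the opposite direction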; note: value is where the raw curve crosses a fixed level and not half-maximal
Each line names hits and unclear results; the compound was inactive in the other large screens (follow-up assays come after a bar, where shown); ! = not confirmed by another sample.

CC(=O)N1[C@@H](CO)[C@@H](c2ccccc2)[C@@H]1CN(C(=O)c1cccc(F)c1)C(C)C	none (no result: PDI turbidity)
CNC[C@H]1Oc2ccc(NC(=O)C3CCCCC3)cc2C(=O)N([C@@H](C)CO)C[C@H]1C	FGF22 binding-1 1.2 (no result: PDI turbidity) | FGF22 binding-2 inactive | TSA no protein inactive
CS(=O)(=O)Nc1ccc2c(c1)[C@H]1C[C@@H](CC(=O)O)O[C@@H](CO)[C@H]1O2	none (no result: PDI turbidity, FGF22 binding-1)
CN(CCCNC(=O)c1nn(C)c2c1CS(=O)(=O)c1ccccc1-2)Cc1ccccc1	none
CC(C)N(CCn1c(=S)[nH]c2ccccc2c1=O)C(C)C	none (no result: ERAP1 inh, S100A4 MyoIIA, FGF22 binding-1, ERp5 block)
C[C@H](CO)N1C[C@H](C)[C@H](CN(C)S(=O)(=O)c2ccc(F)cc2)OCc2cnnn2CCCC1=O	FGF22 binding-1 1.5! | FGF22 binding-2 inactive | TSA no protein inactive
CCc1ccc(NC(=O)c2cc3c(C)nc4ccccc4c3o2)cc1	none
CC(C)C#Cc1ccc([C@@H]2[C@@H](CO)N3C(=O)CN(C(=O)C4CCCCC4)C[C@@H]23)cc1	FGF22 binding-1 1.3 (no result: PDI turbidity) | FGF22 binding-2 inactive | TSA no protein inactive
COc1cccc(NC(=O)N[C@@H]2CC[C@@H](CC(=O)Nc3ccccc3)O[C@H]2CO)c1	FGF22 binding-1 22.4 (no result: PDI turbidity) | FGF22 binding-2 inactive | TSA no protein inactive
COc1cc(OC)cc(C(=O)Nc2nc3ccc(S(C)(=O)=O)cc3s2)c1	FGF22 binding-1 1.4 | FGF22 binding-2 inactive | TSA no protein inactive
O=C(C[C@H]1CC[C@@H]2[C@H](COC[C@H](O)CN2Cc2cc(F)ccc2F)O1)NCc1ccc(F)cc1	FGF22 binding-1 2.6 (no result: PDI turbidity) | FGF22 binding-2 inactive | TSA no protein inactive
CN(C)C(=O)C[C@@H]1C[C@@H]2c3cc(NS(C)(=O)=O)ccc3O[C@@H]2[C@H](CO)O1	ERp5 block 77 (no result: PDI turbidity)
CCNC(=O)C1(C)CCN(Cc2ccc(OC(F)(F)F)cc2)C1 (configuration not stated)	FGF22 binding-1 1.4 | FGF22 binding-2 inactive | TSA no protein inactive
COc1ccc(C(=O)NC(Cc2c[nH]c3ccccc23)C(=O)O)cc1 (configuration not stated)	none
CC(C)Oc1ccc(C(=O)NC2CCN(Cc3ccccc3)CC2)cc1	FGF22 binding-1 6.6 | FGF22 binding-2 inactive | TSA no protein inactive
O=C(NC1CC1)c1ccc2nc([C@H]3C[C@H](O)[C@@H](CO)O3)[nH]c2c1	none
O=C(C[C@@H]1CC[C@@H](NC(=O)Nc2cc(F)ccc2F)[C@H](CO)O1)NCCCN1CCOCC1	FGF22 binding-1 38.6 (no result: PDI turbidity) | FGF22 binding-2 inactive | TSA no protein inactive
O=C(C[C@@H]1CC[C@H]2[C@@H](COC[C@@H](O)CN2C(=O)c2ccccc2F)O1)NCc1ccccc1	FGF22 binding-1 1.8 (no result: PDI turbidity) | FGF22 binding-2 inactive | TSA no protein inactive
Nc1nonc1-c1noc(N2CCCCC2)n1	none (no result: ERAP1 inh, S100A4 MyoIIA, FGF22 binding-1, ERp5 block)
CC1CN(CC(O)COC(c2ccccc2)c2ccccc2)CC(C)O1 (configuration not stated)	none
Cc1ccc(-c2ccc(/C=C3/NC(=O)NC3=O)o2)cc1[N+](=O)[O-]	none
Cc1[nH]c2ccccc2c1C(=O)NS(=O)(=O)Nc1ccc(Cl)cc1	FGF22 binding-1 1.6 | FGF22 binding-2 inactive | FGF22 TSA inactive | TSA no protein inactive
Cc1[nH]c2ccc(C(=O)OCC(=O)Nc3cccc(S(N)(=O)=O)c3)cc2c1C	FGF22 binding-1 1.6 | FGF22 TSA inactive | TSA no protein inactive
C[C@H](CO)N1C[C@H](C)[C@@H](CN(C)Cc2ccc(Cl)c(Cl)c2)Oc2ccc(NS(C)(=O)=O)cc2CC1=O	none (no result: PDI turbidity)
c1ccc(Cc2nnc(-c3ccccc3)o2)cc1	none (no result: ERAP1 inh, S100A4 MyoIIA, FGF22 binding-1, ERp5 block)
CCCOC(=O)c1cc(=O)[nH]c2ccccc12	none (no result: ERAP1 inh, S100A4 MyoIIA, FGF22 binding-1, ERp5 block)
CC1CCN(Cc2c(C(=O)N/N=C/c3ccc(OC(C)C)cc3)nnn2-c2nonc2N)CC1	FGF22 binding-1 1.5 | FGF22 binding-2 inactive | TSA no protein inactive
CCC(=O)N1CC2(CCN(Cc3nccs3)CC2)c2c(n(C)c3cc(OC)ccc23)[C@@H]1CO	FGF22 binding-1 1.3 (no result: PDI turbidity) | FGF22 binding-2 inactive | TSA no protein inactive
CCc1ccc(Nc2nc(N3CCOCC3)nc(N3CCOCC3)n2)cc1	none
O=C(O)CCN(Cc1ccccc1)S(=O)(=O)c1ccccc1Cl	FGF22 binding-1 2.9 | FGF22 binding-2 inactive | TSA no protein inactive
CCOc1ncccc1C(=O)OCC(=O)c1ccc(Br)s1	none
COCC(=O)N1[C@H](CO)[C@H]2c3ccccc3NC[C@H]21	FGF22 binding-1 15 (no result: PDI turbidity) | FGF22 binding-2 inactive | TSA no protein inactive
CCN1C(=O)C(CC(=O)Nc2ccc(OC)cc2)N(Cc2ccc(OC)c(OC)c2)C1=S (configuration not stated)	none (no result: ERAP1 inh, FGF22 binding-1)
O=C(C1CC1)N1CC2(C1)[C@H](c1ccccc1)[C@@H](CO)N2Cc1ccc(Cl)cc1	FGF22 binding-1 2.9 (no result: PDI turbidity) | FGF22 binding-2 inactive | TSA no protein inactive
O=C(C[C@H]1CC[C@@H]2[C@H](COC[C@H](O)CN2S(=O)(=O)c2cccc(Cl)c2)O1)Nc1ccccc1	FGF22 binding-1 1.4 (no result: PDI turbidity) | FGF22 binding-2 inactive | FGF22 TSA inactive | TSA no protein inactive
Cc1ccc(S(=O)(=O)N2C[C@@H](O)COC[C@@H]3O[C@@H](CC(=O)NCc4ccc(Cl)c(Cl)c4)CC[C@H]32)cc1	FGF22 binding-1 1.4 (no result: PDI turbidity) | FGF22 binding-2 inactive | FGF22 TSA inactive | TSA no protein inactive
O=C(N[C@H]1CC[C@H](CCn2cc(-c3ccccn3)nn2)O[C@@H]1CO)c1ccc(F)cc1	none (no result: PDI turbidity)
CC(=O)NC1(C(F)(F)F)C(=O)Nc2c1c(=O)n(C)c(=O)n2C (configuration not stated)	none (no result: ERAP1 inh, S100A4 MyoIIA, FGF22 binding-1, ERp5 block)
COc1ccc(NC(=O)CN(c2ccc(C(C)C)cc2)S(=O)(=O)c2c(C)noc2C)cc1OC	FGF22 binding-1 12.6 (no result: ERAP1 inh) | FGF22 binding-2 inactive | TSA no protein inactive
O=C(NCC[C@H]1CC[C@@H](NC(=O)Nc2cc(F)ccc2F)[C@@H](CO)O1)Nc1ccc(F)cc1	none (no result: PDI turbidity)
O=C(CSc1nnnn1-c1cccc(F)c1)Nc1nc2ccccc2s1	none (no result: ERAP1 inh, S100A4 MyoIIA, FGF22 binding-1, ERp5 block)
Cc1nn(C)cc1NC(=O)C[C@H]1CC[C@@H]2[C@@H](COc3ccc(NC(=O)NC(C)C)cc3C(=O)N2C)O1	FGF22 binding-1 1.6 (no result: PDI turbidity) | FGF22 binding-2 inactive | TSA no protein inactive
O=C1Cc2ccccc2C(=O)N1c1cccc(Cl)c1	FGF22 binding-1 2.2 | FGF22 binding-2 inactive | TSA no protein inactive
O=S1(=O)N=C(N(Cc2cccs2)c2ccc(O)cc2)c2ccccc21	FGF22 binding-1 1.4 | FGF22 TSA inactive | TSA no protein inactive
O=C(c1cccc(F)c1)N1C[C@@H]2[C@H](c3ccccc31)[C@H](CO)N2C(=O)C1CCCCC1	FGF22 binding-1 66 (no result: PDI turbidity) | FGF22 binding-2 inactive | TSA no protein inactive
NCC[C@H]1CC[C@H](NC(=O)C2CCC2)[C@@H](CO)O1	none (no result: PDI turbidity)
